Article PMC10443334 (Microbial Biotechnology, 2023)
Blank lines part the entries; values can stand above or below the compound they belong to. Where a SMILES comes first, the peptide text is derived from it. Bridges are numbered along the chain shown (N, C = ends). [ ]: non-standard residue; d: D form. The star is where a group is joined. X1 = CC[C@H](C)CCCCC(=O)*; Dab = NCC[C@H](N)C(=O)O

What was measured:
THP-1 cells [1] = assay: NF-κB activation western blot; assay type: cell-based, human; settings: TAK242 1 μM (infection) or 100 nM (LPS) for 1 h
Procedure, shortened: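 THP-1 cells were differentiated with PMA (10 ng/mL, 48 h). For infection, cells got TAK242 1 μM for 1 h, then washed log-phase BL21/pEmpty or BL21/pMCR-1 at MOI 50 in serum-free medium with kanamycin and IPTG for 4 h. For LPS, cells got TAK242 100 nM for 1 h, then purified LPS (1 μg/mL) for 4 h. Cell extracts were western blotted and relative band levels quantified.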

THP-1 cells [2] = assay: LDH release and caspase 1 western blot after OMV stimulation; assay type: cell-based, human; settings: Wed 50 μM pre-treatment for 2 h, OMVs 20 μg protein/mL
Procedure, shortened: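 PMA-differentiated (10 ng/mL, 48 h) THP-1 macrophages were pre-treated with DMSO or 50 μM Wed, then exposed to OMVs (20 μg protein/mL) for 4 h at 37°C, 5% CO2. OMVs came from 8 h LB culture supernatants, filtered, concentrated on 100-kDa filters and pelleted at 150,000 g for 3 h. LDH in media was read by kit as % of 0.1% Triton X-100 lysis; lysates were western blotted with chemiluminescent quantitation.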

BL21/pMCR-1 [3] = assay: Microdilution MIC/MBC; assay type: cell-based, E. coli; settings: MIC ratio BL21/pMCR-1 vs BL21/pEmpty
Procedure, shortened: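 Broth microdilution MIC/MBC followed CLSI. Strains were E. coli BL21 carrying pET28a-mcr-1 or empty pET28a, grown in LB (pH 7.2–7.4) with 50 μg/mL kanamycin. MCR-1 expression was induced with 0.5 mM IPTG at 37°C with shaking at 220 rpm.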

BL21/pMCR-1 [4] = assay: Time-killing kinetics; assay type: cell-based, E. coli; settings: 16 μg/mL, 1 × 10^5 CFU/mL, IPTG, 37°C, agar plate dilution count
Procedure, shortened: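 Suspensions of IPTG-induced BL21/pMCR-1 (1 × 10^5 CFU/mL) were sub-cultured into tubes with IPTG, with or without test compound at 4 × MIC, at 37°C. Viable counts were taken by agar plate dilution at fixed time intervals. Data are mean ± SD from three independent experiments.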

Structure (SMILES): CCOC(=O)C1=CCCC[C@H]1S(=O)(=O)Nc1ccc(F)cc1Cl [TAK242, Resatorvid]
p-P65 and p-IκB after infection or LPS stimulation (THP-1 cells [1]): inhibited

Structure (SMILES): COc1cc(O)c2c(c1)oc(=O)c1c3cc(O)c(O)cc3oc21 [Wed, wedelolactone]
macrophage cell death and caspase-1 processing after OMV stimulation (THP-1 cells [2]): markedly reduced

increase of MIC against BL21/pMCR-1 compared to BL21/pEmpty (BL21/pMCR-1 [3]): 8 fold
Structure (SMILES): CC[C@H](C)CCCCC(=O)N[C@@H](CCN)C(=O)N[C@H](C(=O)N[C@@H](CCN)C(=O)N[C@H]1CCNC(=O)[C@H]([C@@H](C)O)NC(=O)[C@H](CCN)NC(=O)[C@H](CCN)NC(=O)[C@H](CC(C)C)NC(=O)[C@@H](Cc2ccccc2)NC(=O)[C@H](CCN)NC1=O)[C@@H](C)O [polymyxin B, Polymyxin B sulphate] (X1-[Dab]T[Dab][Dab][Dab][dF]L[Dab][Dab]T; lactam 4-C (inferred); N-terminus assumed)
time to eradicate all bacteria (time-kill kinetics) (BL21/pMCR-1 [4]): 4 h
